MIC and IC50 data for 38 compounds are collected here from ChEMBL document CHEMBL2434915, “2-(2-Hydrazinyl)thiazole derivatives: design, synthesis and in vitro antimycobacterial studies” (Eur J Med Chem, 2013).

Values after ≈ are worked out from the molar mass of the structure shown.

Experiment [1] deals with Mycobacterium tuberculosis. Nature of the experiment: Antimycobacterial activity against Mycobacterium tuberculosis H37Rv after 5 days by broth microdilution method. In kind it is functional. As to conditions: 120 h. The procedure, abridged:
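Twofold DMSO dilutions (final 100 to 0.19, units as printed unclear) in Middlebrook 7H9 with 0.2% glycerol, 0.05% Tween 80 and 10% ADC; inoculum 3-7 x 10⁵ CFU/ml; 37°C for 5 days. Resazurin/Tween 80 then added, 24 h more at 37°C; A575/A610 read. MIC = lowest concentration giving 80% inhibition versus medium-only (100%) and drug-free culture (0%) controls; isoniazid reference.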

The next experiment relates to A549. As to the kind of experiment: Cytotoxicity against human A549 cells after 48 hrs by MTT assay. In kind it is cell-based. In outline: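 A549 human lung carcinoma type II epithelial cells kept in RPMI-1640 with 5% FBS, penicillin/streptomycin and 2 mM L-glutamine at 37 °C, 5% CO2. Seeded at 3 × 10³ cells/well and left overnight. Exposed to compounds at various concentrations for 48 h. After a PBS wash, MTT (5 mg/ml) was added for 4 h at 37 °C. Formazan dissolved in DMSO, read at 540 nm. IC50 from survival plots; mean ±SE, n=5.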

`CC(=O)c1sc(N/N=C/c2cccc3c2OCO3)nc1C` returned an MIC in experiment [1] of more than 200 µM. The same measure, in the same setting: in the case of `CCOC(=O)c1sc(N/N=C(\C)c2cccs2)nc1C` it was 100 µM (≈ 30.9 µg/mL). For the compound `CCOC(=O)c1sc(N/N=C/c2ccc(OC)c(OC)c2)nc1C`, in experiment [1], the MIC was more than 200 µM. Take `CCOC(=O)c1sc(N/N=C(\C)c2cccc(Cl)c2)nc1C`: the MIC in experiment [1] was more than 200 µM. The same measure, in the same setting: the result for `CCOC(=O)c1sc(N/N=C/c2ccc(Cl)cc2)nc1C` reads more than 200 µM; that for `CCOC(=O)c1sc(N/N=C/c2ccc(O)cc2)nc1C`, more than 200 µM.

On to `CCOC(=O)c1sc(N/N=C/c2c[nH]c3ccccc23)nc1C`, for which, in experiment [1], the lowest concentration to inhibit growth (MIC) was 200 µM (≈ 65.7 µg/mL). Same read-out and setting: in the case of `CCOC(=O)c1sc(N/N=C/c2ccc(Cl)cc2Cl)nc1C` it was more than 200 µM; in that of `CCOC(=O)c1sc(N/N=C/c2ccc(C)cc2)nc1C`, more than 200 µM.

In the experiment with A549, `CCOC(=O)c1sc(N/N=C(\C)c2ccccn2)nc1C` gave an IC50 of 140 µg/mL (≈ 460 µM). This compound yielded an MIC in experiment [1] of 12.5 µM (≈ 3.8 µg/mL).

The compound `CCOC(=O)c1sc(N/N=C/c2ccccc2Cl)nc1C` came in with an MIC in experiment [1] of more than 200 µM. On to `CCOC(=O)Cc1csc(N/N=C(\C)c2cccnc2)n1`, for which, in experiment [1], 200 µM (≈ 60.9 µg/mL) was the least that counted as inhibitory (MIC).

For the compound `CCOC(=O)c1sc(N/N=C/c2ccc(OC)c(O)c2)nc1C`, the MIC in experiment [1] was more than 200 µM. The same measure, in the same setting: the result for `CC(=O)c1sc(N/N=C/c2ccco2)nc1C` reads 200 µM (≈ 49.9 µg/mL). Same read-out and setting: the result for `COc1cc(/C=N/Nc2nc(C)c(C(C)=O)s2)cc(OC)c1OC` reads more than 200 µM; that for `CCOC(=O)c1sc(N/N=C/c2cccc(O)c2)nc1C`, more than 200 µM; that for `CCOC(=O)c1sc(N/N=C/c2ccc(N(C)C)cc2)nc1C`, 200 µM (≈ 66.5 µg/mL). For the compound `CCOC(=O)c1sc(N/N=C/c2ccccc2O)nc1C`, the MIC in experiment [1] stood at 25 µM (≈ 7.63 µg/mL).

`CC(=O)c1sc(N/N=C(\C)c2ccccn2)nc1C` gave an IC50 in the experiment on A549 of 50 µg/mL (≈ 182 µM). This compound returned an MIC in experiment [1] of 100 µM (≈ 27.4 µg/mL). Turning to `CC(=O)c1sc(N/N=C/c2ccc(Cl)cc2Cl)nc1C`, the minimum inhibitory concentration (MIC) in experiment [1] is more than 200 µM. In the case of `CCOC(=O)c1sc(N/N=C(\C)c2ccccc2)nc1C`, half-maximal inhibition in the experiment with A549 (IC50) required 150 µg/mL (≈ 494 µM). Moreover, the MIC in experiment [1] was more than 200 µM. `CCOC(=O)c1sc(N/N=C/c2ccc([N+](=O)[O-])cc2)nc1C`: the MIC in experiment [1] came to 200 µM (≈ 66.9 µg/mL). Still for that read-out and setting: the result for `CCOC(=O)c1sc(N/N=C/c2cccc(Br)c2)nc1C` reads more than 200 µM; that for `CC(=O)c1sc(N/N=C(\C)c2cccs2)nc1C`, 200 µM (≈ 55.9 µg/mL). As for `CCOC(=O)Cc1csc(N/N=C(\C)c2ccccn2)n1`, the IC50 with A549 was found to be 200 µg/mL (≈ 657 µM). This compound registered an MIC in experiment [1] of 200 µM (≈ 60.9 µg/mL). The compound `CCOC(=O)c1sc(N/N=C(\C)c2cccnc2)nc1C` registered a minimal inhibitory concentration (MIC) in experiment [1] of more than 200 µM. Compound `CC(=O)c1sc(N/N=C/c2c[nH]c3ccccc23)nc1C` yielded an MIC in experiment [1] of more than 200 µM. Same read-out and setting: in the case of `NNC(=O)c1ccncc1` [ISONIAZID] it was 0.45 µM (≈ 0.0617 µg/mL). Still for that read-out and setting: the result for `CCOC(=O)c1sc(N/N=C(\C)c2ccncc2)nc1C` reads 200 µM (≈ 60.9 µg/mL); that for `CCOC(=O)c1sc(N/N=C(\C)c2ccc(F)cc2)nc1C`, 200 µM (≈ 64.3 µg/mL). On the same count and under the same terms, in the case of `CCOC(=O)c1sc(N/N=C/c2ccccc2[N+](=O)[O-])nc1C` it was more than 200 µM; in that of `CCOC(=O)c1sc(N/N=C/c2ccc(OC)cc2)nc1C`, more than 200 µM; in that of `CCOC(=O)c1sc(N/N=C/c2ccc3c(c2)OCO3)nc1C`, more than 200 µM. For `CCOC(=O)c1sc(N/N=C/c2cc(OC)c(OC)c(OC)c2)nc1C`, in experiment [1], the MIC was more than 200 µM. The same measure, in the same setting: in the case of `CCOC(=O)c1sc(N/N=C/c2ccccc2)nc1C` it was more than 200 µM; in that of `CCOC(=O)c1sc(N/N=C/c2ccco2)nc1C`, 200 µM (≈ 55.9 µg/mL); in that of `CCOC(=O)c1sc(N/N=C/c2ccc(O)c(OCC)c2)nc1C`, more than 200 µM. Still for that read-out and setting: in the case of `CCOC(=O)c1sc(N/N=C/c2ccc(O)c(OC)c2)nc1C` it was more than 200 µM.
